From PubChem BioAssay
Values without a mark were called inactive. Results filed as inconclusive are left out. Activity calls are given as the source filed them.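 The calls were made as follows, unless noted: active = inhibition over a set limit, the all-compound mean plus 3 SD, in both replicate runs; inconclusive = over that limit in just one replicate run; inactive = at or under that limit in both runs.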

Experiments:
[1] = OD615 S. cerevisiae growth inhibition, permissive medium, pilot counter-assay, permissive growth control for S. cerevisiae lifespan shortening project (AID 705;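 active = growth inhibition above 25% in both replicates, a cutoff set 3 SD above the mean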); conditions: OD615, 24 h, at 10 µM, hits give high values
Outline: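 System: Engineered DeaD yeast | Buffer or medium: SC raffinose/galactose permissive medium | Incubation: Cells pre-grown 4 h, then 24 h compound exposure, 30 °C humidified | Measured by: Absorbance (optical density) at 615 nm | Read-out: Reduction in yeast growth (OD615)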

[2] = Restrictive medium S. cerevisiae growth inhibition, OD615, pilot screen of yeast lifespan reduction project, restrictive growth control (AID 706;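 active = growth inhibition above a set limit, 3 SD over mean compound inhibition, in both replicates, cut at about 43% in these data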;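 also: modified DeaD lifespan yeast strain shifted to restrictive glucose medium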); conditions: OD615, 48 h, at 10 µM, hits give high values
Outline: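 Material: modified S. cerevisiae; Medium: glucose-based CSMM-D restrictive medium; Compound dosing: one concentration, 10 µM final, 0.25% DMSO; Incubation: 48 h compound exposure at 30 °C; Measured by: OD615.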

[3] = viability gain of MRP-1-high H69AR cells under doxorubicin, pilot screen, MRP-1 activator project, CellTiter-Glo, duplicate (AID 807;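 active = viability increase at or above a cutoff of the median across tested compounds plus 3 SD, cut at about 8.5% in these data, passing the limit was not always enough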;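 also: compound pretreatment 18-22 h then 72 h combined with doxorubicin; 0% = doxorubicin alone and 100% = vehicle without doxorubicin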); conditions: H69AR viability with doxorubicin, CellTiter-Glo luminescence; at 10 µM; hits give high values
[4] = growth suppression of beta-catenin knockout HCT116, pilot screen, human colon tumor cells (AID 823;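 active = cell viability at or below a set limit in both duplicate runs, the limit being the all-compound median minus 4 SD, cut at about 23% in these data, passing the limit was not always enough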;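 also: 0% = wells killed by 20 µM Hyamine and 100% = untreated DMSO cell wells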); conditions: CellTiter-Glo, 60 h, at 10 µM, hits give low values
[5] = inhibitors of the yeast RAM network, pilot screen, dse1pr::URA3 reporter, 5-FOA selection (AID 869);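 also: 0% = DMSO wells with no growth and 100% = 10 µM 1-NA-PP1 with full growth; RAM network block rescues cells from 5-FOA so hits raise OD615 growth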; conditions: S. cerevisiae dse1pr::URA3 5-FOA growth, OD615, 2 d; at 10 µM; hits give high values; strain carries analog-sensitive mutant Cbk1 kinase
[6] = RAM signaling pathway blockade in yeast – S. cerevisiae, Pdr1DBD-CYC8 efflux-inhibited sensitized strain, primary screen (AID 1298;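 active = RAM network inhibition above 8.4% in each of two replicates, 3 SD over the compound average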;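 also: 0% = DMSO untreated cells without growth and 100% = 10 µM 1-NA-PP1 full growth; higher means more yeast growth rescued from 5-FOA killing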); conditions: S. cerevisiae cbk1-as DSE1-URA3 strain, 5-FOA growth OD615, 2 d; at 50 µM; hits give high values

| Compound | growth inhibition [1] [%] | growth inhibition [2] [%] | viability increase [3] [%] | viability [4] | inhibition [5] [%] | RAM network inhibition [6] [%] |
| --- | --- | --- | --- | --- | --- | --- |
| Cc1cccc(N(CC(=O)Nc2c(C)n(C)n(-c3ccccc3)c2=O)S(C)(=O)=O)c1C | -16.3 | -3.62 | -1.08 | 95.3% | 1.41 | 5.77 |
| CSc1nc2c(c(=O)n1-c1ccccc1)SCC2 | -15.9 | -8.25 | -2.76 | 98.3% | 0.775 | 0.21 |
| CCCn1c(CNC(=O)Cc2ccccc2)nc2ccccc21 | 4.79 | 4.86 | -0.37 | 106% | 2.26 | 2.59 |
| Cc1ccc(Cn2c(Sc3nccc(C)n3)nc3c2c(=O)[nH]c(=O)n3C)cc1 | -22.6 | 2.41 | -2.6 | 83.5% | 2.89 | 3.29 |
| O=C(CN(CC(=O)N1CCOCC1)S(=O)(=O)c1ccc(Br)s1)N1CCOCC1 | 5.73 | -2.16 | -3.71 | 98% | -0.32 | 0.11 |
| Cc1ccc(OCCCC(=O)Nc2nncs2)cc1 | -9.25 | -13.4 | 0.75 | 105% | 1.92 | 1.98 |
| Cc1ccc(-c2nc(=S)c3c(n2Cc2ccco2)CC(C)(C)OC3)cc1 | -13.2 | 2.99 | -2.16 | 69.2% | -0.945 | 3.44 |
| CCC(=O)N1CCc2cc(Br)cc(S(=O)(=O)N3CCN(c4ccccn4)CC3)c21 | -6.54 | -9.5 | -2.05 | 101% | 0.44 | 9.66 |
| Cc1sc(NC(=O)c2ccco2)c(C(c2cccnc2)N2CCN(c3ccc(F)cc3)CC2)c1C (stereo unspecified) | -8.72 | 6.02 | -5.73 | 13.3% (active) | 1.42 | 7.4 |
| CCOC(=O)c1c(NC(=O)c2ccc(Cl)s2)sc(C)c1C | -6.9 | -11.2 | -8.89 | 12.6% (active) | 2.4 | 5.6 |
| COc1ccc(CNc2oc(COc3ccccc3)nc2C#N)cc1 | -9.65 | -2.3 | -2.11 | 79% | 4.33 | 2.19 |
| CCn1cc(C(=O)NCc2cccnc2)c2cc(OC)c(OC)cc2c1=O | -18.3 | -10 | -2.26 | 95.7% | 1.67 | 7.22 |
| CN(C)CCCNC(=O)CC(c1ccc(F)cc1)c1ccco1 (stereo unspecified) | -28.8 | 0.42 | -2.97 | 77.9% | 0.69 | 5.45 |
| CCSc1nnc(NC(=O)C2CC=CCC2C(=O)O)s1 (stereo unspecified) | -17.7 | -7.56 | -0.57 | 103% | 0.665 | 4 |
| COc1ccc(NC(=O)C(c2ccc(OC)cc2)N(C)C(=O)c2cnccn2)cc1 (stereo unspecified) | 9.44 | 2.07 | -2.29 | 101% | 2.52 | 1.4 |
| COc1cccc(-c2nnc(NC(=O)c3cccc(F)c3)o2)c1 | -12.9 | 10.2 | 0.12 | 15.9% (active) | 1.04 | 0.35 |
| CC1CCC(NC(=O)Cn2c(=O)[nH]c3ccsc3c2=O)CC1 (stereo unspecified) | -13.7 | -3.85 | 1.29 | 99.5% | 2.09 | 4.16 |
| Cc1cc(C)nc(NS(=O)(=O)c2ccc(NC(=O)c3cccs3)cc2)n1 | -11.4 | -2.39 | -2.29 | 97.7% | 0.89 | 0.21 |
| COc1ccc(-c2nnc(NC(=O)c3cc(Cl)ccc3Cl)o2)cc1 | 4.57 | 4.36 | -5.58 | 35.9% | 2.53 | 8.05 |
| CCSc1oc(-c2ccco2)nc1S(=O)(=O)c1ccc(F)cc1 | -15.7 | -4.69 | -3.11 | 79% | 0.335 | 5.09 |
| COc1ccc(C(=O)OCCN2C(=O)c3ccccc3C2=O)cc1OC | 6.76 | 3.49 | -1.79 | 117% | 0.34 | 0.93 |

| Compound | growth inhibition [1] [%] | growth inhibition [2] [%] | viability increase [3] [%] | viability [4] | inhibition [5] [%] | RAM network inhibition [6] [%] |
| --- | --- | --- | --- | --- | --- | --- |
| COc1ccc2c(c1)-c1nc(NC(=O)c3cccs3)sc1CC2 | -13.6 | -12.2 | -1.82 | 33.6% | 3.16 | 1.99 |
| CCOc1ccc(NC(=O)C2CC(C)=C(C)CC2C(=O)O)cc1 (stereo unspecified) | -13.3 | 2.49 | -1.85 | 99.1% | 1.79 | 1.67 |
| O=C(Cn1nnc(-c2ccccc2NC(=O)c2ccccc2F)n1)NCc1ccco1 | -7.91 | -7.09 | -6.92 | 73.9% | 1.39 | 4.52 |
| O=C1c2ccccc2C(=O)N1CCCC(=O)N1CCc2ccccc21 | -21.9 | 8.75 | -0.37 | 95.7% | 2.44 | 10.1 |
| Nc1ncnc2c1ncn2C1CCC(CO)C(O)C1 (stereo unspecified) | 3.96 | -0.275 | -3.38 | 107% | 1.32 | 3.68 |
| COc1cc2c(cc1OC)C(C(=O)Nc1cccc(C)n1)C(c1cccnc1)N(C)C2=O (stereo unspecified) | 8.34 | -5.33 | -3.94 | 91.7% | 0.58 | 6.27 |
| OCC1(c2cc(C(F)(F)F)n[nH]2)CCCCC1 | 5.65 | -0.23 | -2.12 | 91.4% | 1.2 | -0.68 |
| COc1ccc(NC(=O)C2CCC(C)(C(=O)O)C2(C)C)cc1 (stereo unspecified) | 1 | 3.7 | -0.59 | 96% | 1.27 | 3.75 |
| CC1CCCN(c2nc3c(c(=O)n(C)c(=O)n3C)n2Cc2ccccc2)C1 (stereo unspecified) | -0.33 | -3.24 | -2.17 | 85.9% | 1.67 | 1.56 |
| CCOC(=O)N1CCN(C(=O)CCc2nc3sc4c(c3c(=O)[nH]2)CCCC4)CC1 | -13.4 | 2.66 | -2.68 | 104% | 2.59 | 3.99 |
| O=C(c1ccco1)N1CCN(C(=O)C2Cc3ccccc3CN2S(=O)(=O)c2ccc(F)cc2)CC1 (stereo unspecified) | -12.6 | -9.61 | -4.67 | 97.2% | 3.29 | 7.28 |
| COCCCNC(=O)c1ccc(Cn2c(=O)[nH]c3ccccc3c2=O)cc1 | -10.2 | -0.91 | -5.59 | 34.9% | 1.89 | 5.69 |
| N#C/C(=C1\CCCN1)c1ccc2ccccc2n1 | 1.03 | 3.25 | -4.02 | 94.2% | 2.02 | 3.18 |
| CC(C)CC(NC(=O)C1CCC(C)CC1)C(=O)Nc1ccccn1 (stereo unspecified) | -11.7 | 2.61 | -1.42 | 92.9% | 0.5 | 3.07 |
| CC(C)Sc1nc(N)c2c3c(sc2n1)CN(C)CC3 | -10.7 | 9.69 | -3.04 | 101% | 1.16 | 5.2 |
| N#Cc1c(-c2ccccc2)cc(-c2ccco2)c(C#N)c1N | -21.9 | -10.5 | -7.79 | 38.5% | 1.86 | 8.41 |
| NCCOc1ccccc1-c1ccccc1 | -17.6 | -14.4 | -3 | 87.2% | 2.3 | 2.4 |
| c1coc(CNc2nc3sc4c(c3c3ncnn23)CCCC4)c1 | -19.5 | 0.565 | -2.99 | 99.4% | 2.65 | 3.48 |
| O=C(CN1C(=O)c2cccc3cccc1c23)N1CCN(c2ccc(F)cc2)CC1 | -26.6 | -0.695 | -2.42 | 94.1% | 2.49 | 8.63 |
| CC1Cc2ccccc2N1C(=O)CCS(=O)(=O)c1cccc2nonc12 (stereo unspecified) | 8.09 | 10.7 | -6.45 | 85.7% | 0.56 | 3.48 |
